Key:
[1] = tested on: MDA-MB-231 cells; assay: Compound-drug combination assay; type: cell-based, human; settings: MTT, 24 h
Summary of the method: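 MDA-MB-231 cells seeded at 1.5 × 10^3–5 × 10^3 per well in 96-well plates. Treated 24 h with each agent alone to derive IC40 by MTT. Then treated with the test compound (0–4 μM) combined with paclitaxel (0–100 nM) and read by MTT. Interaction assessed by classic isobologram and the Chou-Talalay method. Combination index plotted against fraction affected: CI <1 synergy, =1 additive, >1 antagonism.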

[2] = tested on: MDA-MB-231 tumor cells in SCID mice; assay: Lung metastatic animal model of TNBC; type: in vivo, mouse; settings: post-treatment, 5 mg/kg i.p. every three days (21 doses), day 71
Summary of the method: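 Seventy female SCID mice, 5 weeks old, randomised into 7 groups. MDA-MB-231 cells (1 × 10^6) injected i.v. on day 0. One group received 10 mg/kg every two days for three doses before cell injection. Tumor and sham controls received 5% DMSO. Mice killed on day 71; lung colonies counted, body weight and organ index recorded; one-way ANOVA.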

[3] = tested on: MDA-MB-231 cells; assay: Boyden chamber; type: cell-based, human; settings: 24 h, Matrigel
Summary of the method: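 Filters (8 μm) pre-coated with Matrigel (30 μg per filter) and held 2 h at 37 °C. MDA-MB-231 cells were seeded in the upper chamber at 5 × 10^4 per insert in DMEM with 0.1% FBS. The lower well held 10% FBS chemoattractant plus 0.5% DMSO vehicle or test compounds, two concentrations each. Incubation 24 h, 37 °C, 5% CO2. Cells on the upper surface were scraped off; invaded cells fixed, DAPI-stained (1 μg/mL) and counted in three 20× fields. Three independent experiments, mean ± SEM, one-way ANOVA.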

[4] = tested on: MDA-MB-231 cells; assay: Cell cycle analysis by flow cytometry; type: cell-based, human; settings: for apoptotic sub-G1 DNA content / G0/G1 phase DNA content: 48 h at IC50 (DET 14 μM, DETD-35 3.8 μM, PTX 60 μM); for apoptotic sub-G1 DNA content: vehicle 1.3%; for G0/G1 phase DNA content: vehicle 51.5%; for cell-cycle arrest: treatment at IC50, time course
Summary of the method: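 MDA-MB-231 cells, 5 × 10^4 per well in 6-well plates, held 24 h in DMEM with 0.5% FBS. Medium then switched to 10% FBS with test compounds for 48 h, or for indicated times. Adherent and floating cells pooled, PBS-washed and fixed in ice-cold 70% ethanol overnight at 4 °C. Stained with 20 μg/mL RNase, Triton X-100 and 20 μg/mL propidium iodide for 30 min, dark, room temperature. Phase fractions (sub-G1, G0/G1, S, G2/M) taken from flow cytometric DNA histograms; three independent experiments.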

[5] = tested on: MDA-MB-231 cells; assay: Western blot analysis of protein markers; type: cell-based, human; settings: for PARP (full-length and cleaved) expression: 48-h treatment
Summary of the method: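 Total cellular protein from treated MDA-MB-231 cells, quantified by Bradford assay. Resolved on 4%–20% gradient SDS-PAGE and immunoblotted for PARP (full-length and cleaved), PN-1, Slug, vimentin, VEGF, E-cadherin, Snail, ZO-1 and ZEB-1, with actin as loading control. HRP secondary antibodies and enhanced chemiluminescence on film. Bands quantified by densitometry and normalised to actin.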

[6] = tested on: MDA-MB-231 cells; assay: Boyden chamber migration assay; type: cell-based, human; settings: 24 h, vs vehicle; for reduction of cell migration, low concentration: DET 2.5 μM, DETD-35 1.25 μM, PTX 2.5 μM
Summary of the method: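 Boyden inserts, 6.5 mm diameter, no coating. 5 × 10^4 MDA-MB-231 cells per insert in DMEM with 0.1% FBS. The lower well held 10% FBS chemoattractant with 0.5% DMSO vehicle or test compounds at two concentrations. Incubation 24 h, 37 °C, 5% CO2. Non-migrated cells removed by swab; migrated cells fixed, DAPI-stained (1 μg/mL) and counted in three fields at 20× by fluorescence microscopy. Three independent experiments, mean ± SEM, one-way ANOVA.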

[7] = tested on: lung tissues of MDA-MB-231 xenograft SCID mice; assay: Immunohistochemistry of lung tissues; type: in vivo, mouse; settings: lung tissue
Summary of the method: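 Lungs from the metastasis model were fixed in 10% buffered formalin, paraffin-embedded and cut at 4 μm. Sections stained with H&E and immunostained with rabbit antibodies to VEGF, Ki-67, COX-2 and caspase 3. Staining levels quantified by image analysis and compared with sham and tumor control groups.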

[8] = tested on: lung cancer cell line PC6; assay: MTT cell viability assay, PC6 cells; type: cell-based; settings: read-out: 50% inhibitory concentration (IC50), PC6, 24 h
Summary of the method: (§1)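 Normal or cancer cells seeded at 2 × 10^3–1 × 10^4 per well in 96-well plates and allowed to settle overnight. Exposed to test compounds for 24 h, with paclitaxel run in parallel as reference. Growth read by MTT, OD570. Viability (%) = treated OD570 / vehicle OD570 × 100, with 0.5% DMSO vehicle set as 100%. IC50 derived from viability data.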

[9] = tested on: kidney cancer cell line A498; assay: MTT cell viability assay, A498 cells; type: cell-based; settings: read-out: 50% inhibitory concentration (IC50), A498, 24 h
Summary of the method: as §1

[10] = tested on: brain cancer cell line U-87MG; assay: MTT cell viability assay, U-87MG cells; type: cell-based; settings: read-out: 50% inhibitory concentration (IC50), U-87MG, 24 h
Summary of the method: as §1

[11] = tested on: uterus cancer cell line NES-SA; assay: MTT cell viability assay, NES-SA cells; type: cell-based; settings: read-out: 50% inhibitory concentration (IC50), NES-SA, 24 h
Summary of the method: as §1

[12] = tested on: MDA-MB-231 (ER−, PR−, HER2−) cells; assay: MTT cell viability assay, MDA-MB-231 cells; type: cell-based, human; settings: read-out: 50% inhibitory concentration (IC50), MDA-MB-231, Table 3, 24 h, breast
Summary of the method: as §1

[13] = tested on: neuroepithelioma line SK-N-MC; assay: MTT cell viability assay, SK-N-MC cells; type: cell-based; settings: read-out: 50% inhibitory concentration (IC50), SK-N-MC, 24 h
Summary of the method: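 Cells (2 × 10^3–1 × 10^4 per well) seeded overnight in 96-well plates, then exposed to test compound for 24 h. Growth read by MTT colorimetric assay at OD570. Viability expressed as treated OD570 over vehicle (0.5% DMSO) OD570 × 100, with vehicle set to 100% viable. IC50 taken as the concentration giving 50% inhibition of viability.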

[14] = tested on: lymphoma line U937; assay: MTT cell viability assay, U937 cells; type: cell-based; settings: read-out: 50% inhibitory concentration (IC50), U937, 24 h
Summary of the method: as §1

[15] = tested on: B16–F10 cells (skin); assay: MTT cell viability assay, B16–F10 cells; type: cell-based; settings: read-out: 50% inhibitory concentration (IC50), B16–F10 (mouse), 24 h
Summary of the method: as §1

[16] = tested on: PC3 cells (prostate); assay: MTT cell viability assay, PC3 cells; type: cell-based; settings: read-out: 50% inhibitory concentration (IC50), PC3, 24 h
Summary of the method: as §1

[17] = tested on: stomach cancer cell line KATO III; assay: MTT cell viability assay, KATO III cells; type: cell-based; settings: read-out: 50% inhibitory concentration (IC50), KATO III, 24 h
Summary of the method: as §1

[18] = tested on: colon cancer cell line HCT-116; assay: MTT cell viability assay, HCT-116 cells; type: cell-based; settings: read-out: 50% inhibitory concentration (IC50), HCT-116, 24 h
Summary of the method: as §1

[19] = tested on: TS/A (ER+, HER2−) murine mammary cancer cell line; assay: MTT cell viability assay, TS/A cells; type: cell-based; settings: read-out: 50% inhibitory concentration (IC50), TS/A (mouse), Table 3, 24 h, breast
Summary of the method: as §1

[20] = DET 4 μM, DETD-35 2.5 μM, PTX 4 μM

Molecule | apoptotic sub-G1 DNA content [4] | G0/G1 phase DNA content [4] | cell-cycle arrest [4] | expressions of VEGF and protease nexin-1 (PN-1) [5] | vimentin expression [5] | PARP (full-length and cleaved) expression [5] | reduction of cell migration, low concentration [6] | IC50 [8] | IC50 [9] | IC50 [10] | IC50 [11] | IC50 [12] | IC50 [13] | IC50 [14] | IC50 [15] | IC50 [16] | IC50 [17] | IC50 [18] | IC50 [19] | also measured
CC(=O)O[C@H]1C(=O)[C@@]2(C)[C@H]([C@H](OC(=O)c3ccccc3)[C@]3(O)C[C@H](OC(=O)[C@H](O)[C@@H](NC(=O)c4ccccc4)c4ccccc4)C(C)=C1C3(C)C)[C@]1(OC(C)=O)CO[C@@H]1C[C@@H]2O [PTX, paclitaxel] | 66.8% | 11.2% | typical time-dependent G2/M arrest | downregulated | time-dependently downregulated | reduced the expression of full-length PARP | 87% |  |  |  |  |  |  |  |  |  |  |  |  | IC40 on MDA-MB-231 cells [1]: 23.8 nM; reduction of lung tumor foci [2]: 62%; inhibition of cell invasion, low concentration ([3]; DET 2.5 μM, DETD-35 1.25 μM, PTX 2.5 μM): 85%; inhibition of cell invasion, high concentration [3, 20]: 90%; reduction of cell migration, high concentration [6, 20]: 88%; expression of apoptotic marker caspase 3 [7]: increased expression
C=C(C)C(=O)O[C@H]1CC2=C[C@@H](C/C(C)=C/[C@H]3OC(=O)C(=C)[C@H]13)OC2=O [compound 1, deoxyelephantopin, reference compound] | 19.3% | 36.2% | did not show any cell-cycle arrest at specific stages | downregulated | did not regulate | induced significant cleavage in PARP | 16% | 400 nM | 2820 nM | 1000 nM | 900 nM | 14000 nM | 510 nM | 480 nM | 6000 nM | 12800 nM | 1470 nM | 280 nM | 2600 nM | ZEB-1 expression level ([5]; at 48 h): 49%
Cinnamate [compound 28] |  |  |  |  |  |  |  | 170 nM | 1110 nM | 350 nM | 420 nM | 4000 nM | 320 nM | 180 nM | 3900 nM | 4500 nM | 420 nM | 110 nM | 1800 nM | 
